The list is not random: actives were taken first. Their share in the collection is about 5.1%.
STAT1 blocker = reduces IFN-gamma driven STAT1 reporter signal. NIH 3T3 STAT1-luciferase reporter, luminescence. inhibition, % at 5.5 µM. 200,000 compounds, 0.35% hits. AID 920;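 active = inhibition above a set limit, the mean inhibition across all tested compounds plus 3 SD, cut at about 34% in these data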
STAT3 blocker = STAT3 signaling inhibition. inhibition, % at 5.5 µM. U3A cells, IL-6 STAT3-luciferase reporter, luminescence; host cell line lacks STAT1. 190,000 compounds, 0.89% hits;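 active = inhibition above the mean inhibition across all screened compounds plus 3 SD, cut at about 44% in these data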
NF-kB expr up = raises NF-kB expression in human neuronal cells. fold change at 12.5 µM. 190,000 compounds, 1.6% hits. NF-kB reporter expression; stronger effect = higher value; in the data active = fold change above about 3.3
STAT1 act = STAT1 signaling activation; NIH 3T3 STAT1-luciferase reporter, IFN-gamma, luminescence; 100% = IFN-gamma alone, no compound; activation (% of control), % at 5.5 µM; 200,000 compounds, 2.6% hits; AID 932;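 active = activation above the screen-wide mean activation plus 3 SD, cut at about 130% in these data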
STAT3 act = activators of IL-6 induced STAT3 signaling. U3A cells, IL-6 STAT3-luciferase reporter, luminescence; 100% = signal with IL-6 EC80 alone. activation (% of control), % at 5.6 µM. 190,000 compounds, 0.91% hits. AID 871;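 active = activation above the screen-wide mean of compound activation plus 3 SD, cut at about 130% in these data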
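System – human U3A cells carrying STAT3-luciferase construct · Probe or stimulus – Interleukin-6, 33 ng/mL · Schedule – compound 1 h, then IL-6 6 h at 37 °C · Signal – luminescence from STAT3-driven luciferase reporter · Evaluation – percent of IL-6-only median luminescence · Benchmarks – IL-6-only high control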
APP 5'UTR act = APP 5'UTR luciferase reporter activation | SH-SY5Y APP 5'UTR luciferase reporter, luminescence; zero percent = DMSO vehicle wells | 190,000 compounds, 1% hits | activation, % at 2 µM;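 active = activation above a set limit, based on mean plus 3 SD of controls, cut at about 140% in these data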
STAT1 activ conf = STAT1 activation, confirmation assay | activation (% of control), % at 5.7 µM | NIH 3T3 STAT1-luciferase reporter, IFN-gamma potentiation, luminescence; 100% = IFN-gamma EC80 alone, no compound | AID 1262 | shares compounds with STAT1 act | 1,200 compounds, 97% hits;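 active = activation above a set limit carried over from the earlier primary STAT1 screen, cut at about 140% in these data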
NFkB act = counter-screen for STAT1 activators: NF-kappaB activation; shares compounds with STAT1 act; HEK293T NF-kB luciferase reporter, TNF-alpha stimulated, luminescence; 100% = TNF-alpha with vehicle only; activation (% of control), % at 5.7 µM; 1,200 compounds, 43% hits; AID 1306;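 active = activation above the mean of solvent-only control wells plus 3 SD, set per campaign, cut at about 130% in these data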;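 also: TNF-alpha given at a submaximal dose yielding about 80% of full reporter signal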
STAT3 act STAT1c = activates human STAT3, counter-screen to STAT1 activators; shares compounds with STAT1 act; U3A cells STAT3-luciferase reporter, IL-6, luminescence; cells lack STAT1; 100 = IL-6 alone, no compound effect; activation (% of control), % at 5.7 µM; 1,200 compounds, 46% hits;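 active = activation above the solvent-only control well mean plus 3 SD, set per plate batch, cut at about 110% in these data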;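 also: higher means more STAT3 reporter activation so hits are non-selective activators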
Of the large screens only hits and unclear results are named; the others gave an inactive call (follow-up assays come after a bar, where shown).

O=C(/C=C\Nc1ccc(Br)cc1)c1cccnc1	NF-kB expr up 8.8, STAT1 act 162, APP 5'UTR act 210 | STAT1 activ conf 198 | NFkB act inactive | STAT3 act STAT1c inactive
O=C(CSc1nnc(SCc2cccc3ccccc23)s1)N/N=C/C=C/c1ccccc1[N+](=O)[O-]	none
CCC(N=c1cc(-c2ccc(OC)cc2)oc2ccc(C)cc12)C(=O)O (stereo not drawn)	STAT1 act 164, APP 5'UTR act 147 | STAT1 activ conf 137 | NFkB act inactive | STAT3 act STAT1c inactive
Cc1cc(C(=O)NCCC2=CCCCC2)c(C)o1	STAT1 act 155, APP 5'UTR act 136 | STAT1 activ conf 181 | NFkB act inactive | STAT3 act STAT1c inactive
C/C(=N\NC(=O)c1ccccc1)c1ccc2c(c1)OCO2	none
Cc1ccc(OCC(=O)N2CCc3ccccc32)cc1	STAT1 act 155, APP 5'UTR act 156 | STAT1 activ conf 192 | NFkB act 134 | STAT3 act STAT1c inactive
CC(C)c1ccc(NC(=O)c2snc3ccc(Cl)cc23)cc1	STAT1 act 158 | STAT1 activ conf 194 | NFkB act inactive | STAT3 act STAT1c 139
CN1C(=O)/C(=C/C=C2\SCCN2C)SC1=S	NF-kB expr up 4.4, STAT1 act 159, APP 5'UTR act 174 | STAT1 activ conf 224 | NFkB act inactive | STAT3 act STAT1c inactive
Cc1ccc(C)c2sc(NC(=O)c3nc4ccccc4s3)nc12	none
CC(C)(C)C(=O)Cn1ncc(Br)c(Br)c1=O	none
CCOC(=O)c1cnc(SCc2ccccc2)nc1N	NF-kB expr up 9, STAT1 act 158, APP 5'UTR act 146 | STAT1 activ conf 212 | NFkB act 135 | STAT3 act STAT1c inactive
O=C(Nc1ccc2c(c1)CCC2)c1c(F)cccc1Cl	NF-kB expr up 4.2, STAT1 act 175 | STAT1 activ conf 196 | NFkB act 140 | STAT3 act STAT1c 112
CCOc1ccc(/C=N/Nc2ccccn2)cc1OC	STAT1 act 155 | STAT1 activ conf 154 | NFkB act inactive | STAT3 act STAT1c inactive
Cc1cccc(/N=C/c2c(O)[nH]c3ccccc23)n1	NF-kB expr up 3.4, STAT1 act 158 | STAT1 activ conf 171 | NFkB act inactive | STAT3 act STAT1c 124
O=C(Nc1ccc(-c2nc3cccnc3s2)cc1)c1ccco1	NF-kB expr up 3.9, STAT1 act 152, APP 5'UTR act 216 | STAT1 activ conf 227 | NFkB act inactive | STAT3 act STAT1c inactive
O=C1CC(C2CCCO2)C(=O)N1c1ccc(Cl)c(Cl)c1 (stereo not drawn)	none (no result: NF-kB expr up)
Cc1cc(C(=O)Nc2sc3c(c2C#N)CCC(C)C3)cs1 (stereo not drawn)	STAT1 act 152 | STAT1 activ conf 199 | NFkB act 141 | STAT3 act STAT1c 114
O=C(O)CCn1cc(C2CC(c3ccccc3)=NN2c2ccccc2)c(-c2ccccc2)n1 (stereo not drawn)	none
Cn1nnc2c(NCc3ccco3)nccc21	none
O=C(Nc1ccc(F)cc1)N1CCc2ccccc2C1	none
COc1ccc(C(=O)NC2CC(C)(C)Cc3occc32)cc1 (stereo not drawn)	none
N#C/C(=C/c1ccco1)c1nc2ccccc2s1	NF-kB expr up 8.1, STAT1 act 165, APP 5'UTR act 186 | STAT1 activ conf 226 | NFkB act inactive | STAT3 act STAT1c 140
O=C(c1cnc(-c2ccc(Cl)cc2)s1)c1ccc(Cl)cc1Cl	none
N#CCc1ccc(NS(=O)(=O)c2ccc(C3CCCCC3)cc2)cc1	none
COC(=O)c1sccc1OCc1cccc(OC)c1	none
CCOc1ccc(/C=N/N(C)c2ccccc2)cc1OC	NF-kB expr up 4.9, STAT1 act 163 | STAT1 activ conf 187 | NFkB act 142 | STAT3 act STAT1c inactive
CCOc1ccc(/C=C/C(=O)c2cc(Br)ccc(=O)c2O)cc1	none
Cc1cc(NC(=O)CSC2=Nc3ccccc3C3=NC(Cc4ccccc4)C(=O)N23)n[nH]1 (stereo not drawn)	none
CCOc1ccc2nc(SCC#N)c(C#N)cc2c1	STAT1 act 165 | STAT1 activ conf 166 | NFkB act inactive | STAT3 act STAT1c inactive
Fc1ccccc1N1CCN(c2cnc3ccccc3n2)CC1	NF-kB expr up 6.3, STAT1 act 168 (no result: APP 5'UTR act) | STAT1 activ conf 245 | NFkB act inactive | STAT3 act STAT1c inactive
CCS(=O)(=O)c1nc2ccccc2n1Cc1ccccn1	none
Nc1nc(NCc2cccs2)nn1-c1ccccc1	none (no result: NF-kB expr up)
Cc1ccc(-c2cc(N)n(-c3ccc(F)cc3)n2)cc1	STAT1 act 155 | STAT1 activ conf 142 | NFkB act inactive | STAT3 act STAT1c inactive
CCC(C)c1ccc(NC(=S)NCc2ccccc2OC)cc1 (stereo not drawn)	none
COC(=O)CSc1nc2ccc(C)cc2cc1C#N	NF-kB expr up 11, STAT1 act 153 | STAT1 activ conf 275 | NFkB act 152 | STAT3 act STAT1c inactive
C=CCn1c(CCNC(=O)c2cccs2)nnc1SCC(=O)Nc1cccc(F)c1	none
OC1CCCN(c2c3c(nc4cc(-c5cccc(F)c5)nn24)CCCC3)C1 (stereo not drawn)	STAT1 act 158 | STAT1 activ conf 166 | NFkB act inactive | STAT3 act STAT1c 116
CCCCCNc1nc(-c2ccccc2)cs1	NF-kB expr up 6.4, STAT1 act 153 | STAT1 activ conf 177 | NFkB act inactive | STAT3 act STAT1c inactive
O=C(NCCCN1CCOCC1)/C(=C/c1ccc(F)cc1)NC(=O)c1ccccc1	none
Cc1cnc(NC(=O)COc2ccccc2)s1	NF-kB expr up 4.3, STAT1 act 166, APP 5'UTR act 168 | STAT1 activ conf 179 | NFkB act inactive | STAT3 act STAT1c inactive
O=C(C1CCCCC1)N1CCc2ccccc21	none
CCCn1nnc(NC(=O)c2ccc3ccccc3c2)n1	STAT1 act 154 | STAT1 activ conf inactive | NFkB act inactive | STAT3 act STAT1c inactive
